Measurements published in ChEMBL document CHEMBL4513216, “Probing the Open Global Health Chemical Diversity Library for Multistage-Active Starting Points for Next-Generation Antimalarials” (ACS Infect Dis, 2020).

assay: Toxicity liver stage against HepG2, at 10uM; assay type: cell-based; parameters: test concentration 10 uM, cell line HepG2-A16-CD81EGFP; details: human, HepG2-A16-CD81EGFP cells; read-out: INHIBITION
Procedure, shortened: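 Uninfected HepG2-A16-CD81EGFP cells, 3 × 10^3 per well, 1536-well, plated on prespotted compound at 10 μM final, parasite-free screening media added to match infected plates; puromycin 10 μM positive, DMSO 0.5% negative; run in parallel with 48 h PbLuc assay at 37 °C, 5% CO2; viability by CellTiter-Glo luminescence, normalized to controls.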

| SMILES | cytotoxicity at 10 µM [%] |
| --- | --- |
| O=C1CC(N2CCN(c3ccc(O)cc3)CC2)C(=O)N1Cc1cccs1 (stereo not drawn) | 5.77 |
| CC(C)(CO)Nc1c(NCc2ccncc2)c(=O)c1=O | -3.97 |
| CC(C)CC(=O)Nc1ccc2c(c1)ncn2CC(=O)NCCN(C)C | -7.58 |
| Cc1ccc(-c2csc3c(=O)[nH]c(N4CCCC(C(=O)O)C4)nc23)cc1 (stereo not drawn) | -68 |
| CCOc1ccccc1C(=O)NCCc1ccoc1 | 8.54 |
| Cc1nc(N2CCN(C(=O)c3cccnc3)CC2)cc(-n2cccc2)n1 | -5.19 |
| O=C(CN1C(=O)CCC1=O)N1CCOC2(CCOCC2)C1 | 4.1 |
| CO[C@@H]1CC[C@H]2[C@H]1OCCN2C(=O)C1CCOCC1 | 3.33 |
| COCCNc1c(C#N)c2c(c3nncn13)CN(C)CC2 | 6.83 |
| CC(=O)CSc1nnc2n1N=CN(c1cccc(Cl)c1)C2 | 1.05 |
| CCOC1Sc2nnc(C)n2N=C1c1ccc(F)cc1 (stereo not drawn) | 4.48 |
| CCOC(=O)CCC(=O)N1CCC(Oc2ccc(C(F)(F)F)cn2)CC1 | 11.6 |
| Cc1noc2nc(C3CC3)c(Cl)c(C(=O)O)c12 | -1.25 |
| Cn1nccc1CNC(=O)C1CCCCC1 | 7.89 |
| O=C(NCC1CCCO1)c1cc(Sc2ncccn2)ccn1 (stereo not drawn) | -17.2 |
| CSCc1cccc(S(=O)(=O)N2CCC(C)CC2)c1 | 13.1 |
| Cc1cncc(CN2CC[C@@](O)(CNC(=O)c3c[nH]cn3)[C@H](O)C2)c1 | -1.68 |
| CCc1cc(O)n2nc(C3CCN(C(=O)c4ccncc4)CC3)cc2n1 | 3.51 |
| COC(=O)c1cccc(C2CNCCN2C)c1 (stereo not drawn) | 0.5 |
| N[C@@H]1CCCN(C(=O)Cc2c[nH]c3ccccc23)[C@H]1c1ccccc1F | 7.45 |
| O=C(O)c1ccc(CN2CCCC(Cc3ccn[nH]3)C2)cc1 (stereo not drawn) | -6.08 |
| CCOCCN1CCC(c2cnccn2)CC1 | 5.8 |
| Cc1nc(C2CCN(c3ccccc3)CC2)no1 | -28.4 |

| SMILES | cytotoxicity at 10 µM [%] |
| --- | --- |
| Cc1noc(C)c1-c1cncc(C2CCCN2Cc2c[nH]cn2)n1 (stereo not drawn) | -12.4 |
| Cc1ccc(O)c(CN2CCc3nc(-c4cccnc4)nc(O)c3C2)c1 | 5.19 |
| O=S(=O)(N1CCOCC1)N1CCC(Oc2cnccn2)CC1 | -23.3 |
| Cc1cnn(CC(C)NCc2ccc(C#N)cc2)c1 (stereo not drawn) | -11.8 |
| CC(c1ccncc1)N(C)S(C)(=O)=O (stereo not drawn) | 1.18 |
| Cc1noc(CNc2ccc(CC(=O)N3CCSCC3)cc2)n1 | -2.29 |
| CCNC(=O)NC(C)(C)C(=O)NCCc1csc2ccccc12 | -15.5 |
| Cc1sc(C(=O)NS(C)(=O)=O)cc1-c1ccc(F)cc1 | 2.53 |
| CN(CCOc1ccccc1F)C1CCOC1=O (stereo not drawn) | -147 |
| COCCCN1Cc2cccc(NC(=O)c3cc(F)ccc3F)c2C1 | -1.74 |
| CCn1ccnc1CN1CCN(C(C)C)CC1C (stereo not drawn) | -6.58 |
| c1ncc2c(n1)CN(c1ncnc3[nH]ccc13)CC2 | -4.28 |
| O=C(NCc1ccnc(OCC2CC2)c1)C1COc2ccccc2O1 (stereo not drawn) | -3.88 |
| CCn1nc2c(cc1=O)CN(CCCOc1ccc(C#N)cc1)CC2 | 14 |
| CC(C)N(C)C(=O)c1ccc(CNc2cncc(Cl)n2)cc1 | 2.87 |
| Nc1cc2c(nn1)CCN(C(=O)CCc1ccc3c(c1)OCO3)C2 | 3.23 |
| CC(C(=O)N1CCC(Cc2ccc(F)cc2)CC1)n1ccnc1 (stereo not drawn) | 4.57 |
| CN(C1CCN(c2ccccn2)CC1)S(=O)(=O)c1cccs1 | 13.3 |
| CS(=O)(=O)NC1CCCN(c2ccc(C#N)cn2)C1 (stereo not drawn) | -12.7 |
| Cc1cc(CNC(=O)NCCOc2ccc(F)c(F)c2)on1 | 16.3 |
| CC(C)C(=O)NCc1ccnc(Oc2ccc(F)cc2)c1 | 6.06 |
| CCN1CCN(C(=O)NCc2ccccc2Cn2cncn2)CC1 | 0.663 |
| CC(C)S(=O)(=O)NCC1CCCN(C(=O)c2ccc(Cl)cc2)C1 (stereo not drawn) | -3.44 |

| SMILES | cytotoxicity at 10 µM [%] |
| --- | --- |
| COCCn1cc(NCc2c[nH]nc2C(C)(C)C)cn1 | -2.35 |
| Cc1cc(CNC(=O)Nc2cc(F)cc(N3CCCC3)c2)no1 | -17.7 |
| Cc1noc(C)c1CSc1nc(=O)ccn1C(C)C | 5.95 |
| CCOc1ccc(NC(C)C(=O)Nc2cc(C)no2)cc1 (stereo not drawn) | 7.04 |
| COc1cc(CN(C)CCc2ccncc2)c(SC)cc1OC | -2.92 |
| O=S(=O)(C1CC1)N1CCC2(CCCN(Cc3ccccn3)C2)CC1 | 5.97 |
| CN(C)C(=O)N1C[C@H]2CN(Cc3cccc(F)c3)C(=O)[C@H]2C1 | 4.61 |
| O=C1NCCN(CC2CC2)C12CCN(Cc1ccc3c(c1)OCO3)CC2 | -1.06 |
| CCOCC(=O)N1CCC(c2nccn2Cc2cscn2)CC1 | -5.58 |
| CCc1ccc(CN(CC)Cc2ccc(S(=O)(=O)NC)cc2)cc1 | -8.55 |
| Cc1nn2c(N3CCC(C#N)CC3)cc(-c3ccccc3)nc2c1C | -8.6 |
| CCc1nc(NC2CCCN(C(=O)c3cccs3)C2)c2cnn(C)c2n1 (stereo not drawn) | 13.9 |
| CC(=O)N[C@@H]1CN(Cc2ccco2)C[C@H]1c1ccc(C)o1 | -3.33 |
| Cn1nnnc1SCCNC(=O)CC1CCc2ccccc21 (stereo not drawn) | -2.49 |
| Cc1cc2cccc(C(=O)N3CCOC(CCN(C)C)C3)c2o1 (stereo not drawn) | 5.91 |
| COc1ccc(NC(=O)N2CCCC(CO)C2)c(C)c1 (stereo not drawn) | -8.33 |
| CC(C)[C@@H]1CN(S(=O)(=O)Cc2ccccc2)C[C@H]1NS(=O)(=O)N(C)C | -0.625 |
| COCCN(C)CCN1CC2(CCN(C3CCOC3)CC2)OC1=O (stereo not drawn) | 4.63 |
| CC(C)CN1CCn2nc(CNc3ncnc4[nH]cnc34)cc2C1 | 6.88 |
| Cc1nonc1C1CCCN1C(=O)CCc1cc2n(n1)CCCNC2 (stereo not drawn) | -5.65 |
| CCC(C)N(Cc1cccnc1)C(=O)c1ccc(OC)cc1O (stereo not drawn) | 8.65 |
| C=C(C)CNc1ccc(C(=O)N(CC)Cc2nccn2C)cn1 | -9.36 |
| CCC(C(=O)N1CCN(C(=O)N2CCOCC2)CC1)n1cccn1 (stereo not drawn) | 2.35 |

| SMILES | cytotoxicity at 10 µM [%] |
| --- | --- |
| CSc1ccccc1CCC1CCS(=O)(=O)C1 (stereo not drawn) | 3.75 |
| N#Cc1cccc(C(=O)N2C[C@H](CO)C[C@H](CN3CCCC3)C2)c1 | -1.04 |
| O=C1NCC(c2ccc(Cl)cc2)Cc2[nH]c(CCN3CCOCC3)nc21 (stereo not drawn) | -5.68 |
| CCCN(CCO)C(=O)c1cc(COc2ccc3c(c2)CCCC3)on1 | -159 |
| O=C1O[C@@H]2CN(C3CCOCC3)C[C@@H]2N1CCCc1ccc(F)cc1 | 5.77 |
| CC(C)CNC(=O)CN1CCCC(c2ccc(C(=O)O)cc2)C1 (stereo not drawn) | -6.49 |
| CN1N=C(C(=O)N2CCCC(CCc3cccc(F)c3)C2)CCC1=O (stereo not drawn) | -3.42 |
| CC(=O)c1ccc(C(=O)N2C[C@@H](CN3CCCC3)[C@@H](CO)C2)cc1 | -0.434 |
| CCc1cc(C(=O)N2CCC(C3CCN(c4ncccn4)CC3)C2)on1 (stereo not drawn) | 2.25 |
| CCCc1nnc(NC2CCN(Cc3ccc(F)c(F)c3)CC2)o1 | -1.48 |
| COc1ccc(-c2n[nH]cc2CN(C)Cc2nonc2C)c(F)c1 | -6.46 |
| O=C(CO)N1CCCC2(CCC(=O)N(CC3CC3)C2)C1 (stereo not drawn) | 5.75 |
| CCn1cnnc1CCNc1nc(C)cc(C)c1C#N | 2.56 |
| Cc1nn(CCNC(C)Cn2ccnc2)c(C)c1Cl (stereo not drawn) | -5.19 |
| CCOc1ccc2[nH]c(=O)c(CN3CCCC3c3ccccn3)cc2c1 (stereo not drawn) | -7.04 |
| Cc1ccc(-c2nccn2-c2ccc(OC3CCN(C)CC3)cc2)o1 | -10.4 |
| CNC(=O)c1cc(OC)c(OC)cc1N(C)S(C)(=O)=O | -5.58 |
| CCC(NC(=O)C1CCN(S(C)(=O)=O)CC1)c1ccc(C)cc1 (stereo not drawn) | -5.85 |
| CC(C)(CNC1CCCN(Cc2ccccn2)C1)CN1CCOCC1 (stereo not drawn) | 5.91 |
| Cc1cc(C)n(-c2ccccc2NC(=O)NCCS(=O)(=O)CC(C)C)n1 | -3.92 |
| CCCNCc1cc2c(C)cc(C)cc2n2c(=O)n(C)nc12 | -3.09 |
| Nc1cc(CCC2CN(Cc3ccc(C(=O)O)cc3)CCO2)ccn1 (stereo not drawn) | 6.98 |
| CC(C)c1ccc(OCCNC(=O)CN2CCN(C)CC2C)cc1 (stereo not drawn) | -13.2 |

| SMILES | cytotoxicity at 10 µM [%] |
| --- | --- |
| COCCOc1cccc(CNCc2c(C)nn(C)c2N(C)C)c1 | -7.19 |
| Cc1nc(C)n(CC2CCCN2Cc2nc(-c3ccccn3)no2)n1 (stereo not drawn) | -9.48 |
| NC(=O)Cc1ccc(NC(=O)C2CCOCC2)cc1 | -1.2 |
| CC1CN(CC(=O)Nc2nncs2)CCN1c1nccs1 (stereo not drawn) | -15.7 |
| c1csc(-c2nc(CNC3CCc4ncnn4C3)cs2)c1 (stereo not drawn) | 2.07 |
| O=C(Nc1nccs1)NC1CCN(Cc2ccccc2)C1 (stereo not drawn) | -9.93 |
| CCc1nc(C2CCCN2C(=O)c2ncoc2CC)no1 (stereo not drawn) | -12.8 |
| Cc1ncsc1C(=O)N(C)Cc1cccc(Cl)c1 | -1.27 |
| CC(C)c1nnc2n1CCN(C(=O)CN1Cc3ccccc3C1=O)C2 | -1.81 |
| CCOC(=O)CN1CCC(C(=O)c2cc(F)ccc2F)CC1 | -8.11 |
| COc1ccc(CNC(=O)N(Cc2ccc(F)cc2F)C2CC2)cn1 | -6.67 |
| CCN(CC1CCCO1)C(=O)Nc1cc(OC)c(OC)cc1C (stereo not drawn) | -10.9 |
| O=C(C1CCC1)N1CCN(c2snc3ccccc23)CC1 | 11.2 |
| Cc1csc(N2CCCN(Cc3noc(C)n3)CC2)n1 | -4.26 |
| CN(Cc1ccsc1)C(=O)CN1CCOC(Cn2cccn2)C1 (stereo not drawn) | -14.7 |
| CNC(=O)c1ccc2c(c1)C1(CCN(CC(C)C)CC1)C(=O)N2 | -2.56 |
| CC(C)OCc1nn(C)c2c1CCN(CC1CC1)C2 | 4.91 |
| O=C(c1cnccn1)N1C[C@@H](OCc2ccncc2)[C@@H]2OCCC[C@@H]21 | -2.91 |
| Fc1ccccc1OCCc1cc(C2CNCCO2)n[nH]1 (stereo not drawn) | -2.16 |
| CC(C)CS(=O)(=O)N1C[C@@H]2C[C@H](C(=O)N3CCCC3)[C@H](C1)O2 | 17 |
| CC(C)=CCN1C[C@@H]2CC[C@H]1CN(C(=O)c1ccc3c(c1)OCO3)C2 | -0.988 |
